The source of these data is ChEMBL document CHEMBL4513216, “Probing the Open Global Health Chemical Diversity Library for Multistage-Active Starting Points for Next-Generation Antimalarials” (ACS Infect Dis, 2020).

Molecules are shown by their SMILES.

This data set in a line: Toxicity liver stage against HepG2, at 10uM. It counts as cell-based. More on the design: test concentration 10 uM, cell line HepG2-A16-CD81EGFP. The following applies: human, HepG2-A16-CD81EGFP cells; read-out: INHIBITION
A digest of the protocol:
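Uninfected HepG2-A16-CD81EGFP cells, 3 × 10^3 per well, 1536-well, plated on prespotted compound at 10 μM final, parasite-free screening media added to match infected plates; puromycin 10 μM positive, DMSO 0.5% negative; run in parallel with 48 h PbLuc assay at 37 °C, 5% CO2; viability by CellTiter-Glo luminescence, normalized to controls.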
Consider `NC(=O)CN1C[C@@H](c2ccccc2F)[C@@]2(CCCCC(=O)N2)C1`, for which the cytotoxicity at 10 µM worked out at 7.04%.
The value for `CN(CC1CCCCO1)c1nncc(-c2cccc(F)c2)n1` (stereo not given) was 8.01%; that for `O=c1cc(Cn2ccnc2)nc2n1CCCN(Cc1ccsc1)C2` was -0.808%.
For `CCOC(=O)c1ccc(CNC(=O)c2ccc(Cl)cn2)o1` the value was 6.72%.
The value for `c1cnc(N2CCO[C@H]3[C@H](OCC4CCOCC4)CC[C@@H]32)nc1` was 4.55%; that for `N#Cc1ccnc(N2CCN(Cc3cccc(F)c3)CC2)c1` was 0.795%.
Take `CCOc1ccc(-c2cc(=O)n3c(n2)CCCCC3)cc1`: the cytotoxicity at 10 µM worked out at 5.36%.
The value for `Cc1ncsc1CN1C[C@@H]2COC[C@]2(C(=O)NC(C)C)C1` was -98.6%.
For `COc1ccc2nnc(CCC(=O)Nc3nc4c(s3)CCCC4)n2n1`, the cytotoxicity at 10 µM was -6.98%.
The value for `CCCC(=O)Nc1cccc(C(=O)N(C)CCCC2CCCO2)c1` (stereo not given) was 1.03%; that for `CCO[C@H]1CO[C@@]2(CCCN(S(=O)(=O)c3ccccc3)C2)C1` was 4.42%; that for `COC(=O)N1CC[C@@]2(C1)[C@H](OC)CN(c1ccccc1)S2(=O)=O` was 5.78%.
For the molecule `CNC(=O)[C@@H]1C[C@@H](N)CN1Cc1cc2cc(C)cc(C)c2[nH]c1=O`, the cytotoxicity at 10 µM is -5.23%.
The value for `CC(Cn1ccnc1)NC(=O)N(C)Cc1ccsc1` (stereo not given) was 2.69%; that for `CC(C)(C)c1ncc2c(n1)CN(C(=O)c1ccc3[nH]cnc3c1)C2` was -2.62%.
The value for `Cc1noc(C)c1CNC(=O)N1CCC(NS(C)(=O)=O)CC1` was -9.41%; that for `Cc1noc(C(C)N2CCN(Cc3nnc(C4CC4)o3)CC2)n1` (stereo not given) was -11.8%; that for `CCC(=O)Nc1nnc(CCCOc2ccccc2)s1` was -0.834%.
For `COc1ccccc1CN(Cc1nc(Cc2ccccc2)no1)C1CC1` the value was 9.54%.
Take `N#Cc1cc(N2CCC(CS(N)(=O)=O)CC2)nc2ccccc12`: the cytotoxicity at 10 µM is -6.03%.
The value for `Cn1cc(CN2CC[C@]3(C[C@H](OCc4ccccn4)CO3)C2)cn1` was -1.08%.
The value for `CC(Cn1cccn1)C(=O)N1CCC(Nc2cccnn2)CC1` (stereo not given) was -9.28%; that for `COc1cccc(N2CCN(C(=O)C(C)Oc3ccccc3)CC2=O)c1` (stereo not given) was -4.73%.
As to `CN(C)C(=O)COCC1CN(Cc2ccoc2)Cc2ncn(C)c21` (stereo not given), the cytotoxicity at 10 µM amounted to 5.99%.
For `CCn1c(CN(C)CC(F)(F)F)nc2c(F)cccc21` the value was -5.35%; for `Cc1cccc(CO[C@@H]2CC[C@H]3[C@H]2OCCN3Cc2ccsc2)n1`, -16.3%; for `Cc1cc(Cc2ccc(F)cc2)cc(C2CCCNC2)n1` (stereo not given), -3.14%.
Consider `Cc1ccc(S(=O)(=O)NC(=O)CCOCC(C)C)s1`, for which the cytotoxicity at 10 µM was -5.36%.
The value for `CC(=O)N1CCc2[nH]cnc2C12CCN(CC1CCOC1)CC2` (stereo not given) was -8.46%; that for `COc1ccccc1CN(C)C(=O)C[S+]([O-])Cc1cc(C)on1` (stereo not given) was 0.788%.
The value for `COC(=O)CC(NC(=O)c1ccc(OC)cc1OC)c1cccs1` (stereo not given) was -0.554%; that for `CC(C)n1cnnc1CN(C)Cc1ccc(CO)o1` was 3.68%.
For `CN(C)c1cc(C(=O)N2CCCN(c3cccnn3)CC2)ccn1` the value was -8.19%; for `COc1ccccc1CN1C[C@@H](F)[C@@H](OCc2nc3ncccc3[nH]2)C1`, 6.96%.
Turning to `CC(=O)c1cn(CC(=O)N2CCC(O)(CO)CC2)c2ccccc12`, the cytotoxicity at 10 µM was found to be 1.13%.
Take `CN1CCC(NCC(O)c2cccc(OCc3ccccc3)c2)CC1` (stereo not given): the cytotoxicity at 10 µM was -11.7%.
For `CC(=O)Nc1ccc(CNC(=O)CNCc2sc(C)nc2C)cc1` the value was 6.95%; for `CO[C@H]1CN(Cc2ccc(F)c(F)c2)C[C@@]12CCCO2`, -5.52%.
The value for `COC(=O)c1ccc(OC)c(OC23CCCN(CC2)C3)c1` (stereo not given) was -13.9%.
On to `O=C(NC1CCc2nccn2C1)c1ccc(OCC2CC2)nc1` (stereo not given), for which the cytotoxicity at 10 µM was 4.36%.
For `COc1c(C(=O)NC(C)Cc2ccccc2Cl)c(C)nn1C` (stereo not given) the value was -0.686%; for `Nc1nnc(SCC(=O)NCC(O)c2ccccc2)s1` (stereo not given), 12%.
In the case of `CCn1cc2c(n1)CN(C(=O)c1ccncc1)CC2COCC1CC1` (stereo not given), the cytotoxicity at 10 µM was -2.37%.
For `CC(CC1CC1)NCCCN1CCCN(C)CC1` (stereo not given) the value was 31.7%.
The value for `COCc1ccccc1C(=O)N1CCC(CNC(=O)OC(C)(C)C)C1` (stereo not given) was 10.1%.
Turning to `Cc1cc(C(=O)N2CCc3ncc(CN4CCCC4)n3CC2)no1`, the cytotoxicity at 10 µM was -108%.
Consider `Cc1noc(C)c1CNc1cccc(C(=O)N(C)c2ccccc2)c1`, for which the cytotoxicity at 10 µM was 17.5%.
Take `COc1ccc2c(ccn2CCC(=O)Nc2n[nH]c(C(C)C)n2)c1`: the cytotoxicity at 10 µM is 3.3%.
The value for `Cc1cc(-c2cnc(N3CCNC(=O)C3)nc2-c2ccncc2)on1` was -25%; that for `Cc1ccccc1-c1cncc(C2CCN(Cc3ccccn3)CC2)n1` was -22.2%.
The value for `O=C(N1CCC(Oc2ccncc2)CC1)C1(c2ccc(F)cc2)CC1` was -7.66%.
The value for `O=C(CS(=O)(=O)c1ncccc1Cl)NC1CCCc2ccccc21` (stereo not given) was -7.69%; that for `CCc1nc(N2CCCC(CCCOC)C2)c2cnn(C)c2n1` (stereo not given) was 6.46%; that for `CCOc1ccc(Cl)c(C(=O)NCCC(=O)Nc2ccccn2)n1` was -3.13%.
For `c1ccc(N2CCOCC3(CCCN(c4nccs4)C3)C2)nc1` (stereo not given), the cytotoxicity at 10 µM is -104%.
For `CCOCC1COCCC12CCN(C(=O)C1=CCCCC1)CC2` (stereo not given) the value was -3.09%; for `CC(=O)Nc1nc(C(=O)NCc2ccnc(N3CCCC3)c2)cs1`, -1.94%.
For `CCOc1ncccc1NC(=O)N1CCCC(CNC(N)=O)C1` (stereo not given) the value was -11.1%.
For `CN(C)C(=O)[C@@H]1CC[C@@H]2[C@@H](CCN2Cc2ccccn2)O1` the value was -3.55%.
Turning to `O=C(Cc1ccccn1)N1CCC(O)(Cn2ccc3ccncc32)CC1`, the cytotoxicity at 10 µM is -5.24%.
As to `O=C(c1cscn1)N1CCC2(CCN(Cc3nccs3)C2)CC1`, the cytotoxicity at 10 µM was 1.8%.
With `CCOCCC(=O)Nc1ccnn1-c1ccc(Cl)cc1`, the cytotoxicity at 10 µM is -12.6%.
As for `Cc1nc(CN2CCOCC3(CCN(c4cnccn4)CC3)C2)cs1`, the cytotoxicity at 10 µM worked out at 7.37%.
Turning to `O=C(NCc1ccccc1)NCC(O)c1cccc(F)c1` (stereo not given), the cytotoxicity at 10 µM was -5.09%.
The value for `CNc1cc(C2CN(C(=O)c3ccn(C)n3)CCO2)nc(C)n1` (stereo not given) was 12.6%; that for `O=S(=O)(C1CC1)N1CCO[C@H]2[C@H](Oc3cccnc3)CC[C@@H]21` was -0.24%; that for `Nc1nc(N2CCCCC2)ncc1C(=O)NCc1ccc(F)c(Cl)c1` was -17.2%.
The value for `Cc1cc(C)nc(C2CCCN2S(=O)(=O)N2CCOCC2)n1` (stereo not given) was 0.55%; that for `COCCCNC(=O)CN1CCOC(c2ccccc2)C1` (stereo not given) was 18.6%.
For `CN(C)C(=O)NCc1ncn2c1CN(Cc1ccco1)CCC2` the value was 8.22%; for `Cc1nn(C)cc1S(=O)(=O)N(C)[C@@H]1CCC[C@@H](n2ccnc2)[C@@H]1O`, -2.78%; for `Cc1ccc(CN2CC[C@H]3C(=O)N(c4cccnc4)CCO[C@H]3C2)o1`, 7.8%.
For `Cc1ccc(CN2CCCC2(C(N)=O)c2cnccn2)c(C)c1` (stereo not given), the cytotoxicity at 10 µM was 4.11%.
The value for `O=C(c1ccno1)N1CC2(CCC(C(=O)N3CCCC3)O2)C1` (stereo not given) was -157%; that for `CNC(=O)c1cc(C2CCCNC2)n[nH]1` (stereo not given) was 9.03%.
Regarding `CC(=O)N1CCC(c2nc(C)cc(-c3ccccc3C(=O)O)n2)CC1`, the cytotoxicity at 10 µM is -28%.
The value for `Cc1nc2cc(C(=O)N3C[C@@H](C(=O)O)[C@H](C4CC4)C3)ccc2[nH]1` was -12.1%.
Turning to `COc1cccc(S(=O)(=O)NC(=O)c2c(C)noc2C(C)C)c1`, the cytotoxicity at 10 µM was -6.83%.
The value for `O=C(c1cnccn1)N1CCC2(CCCN(Cc3ccoc3)C2)C1` (stereo not given) was -139%; that for `O=C(O)c1coc(COc2cccc3cnccc23)n1` was -110%; that for `CCc1ccccc1C(=O)N1C[C@@H](CN2CCOCC2)[C@@H](CO)C1` was -0.125%.
For `CC(=O)N1CCC(C(=O)NC(C)c2cccc(OC(F)F)c2)CC1` (stereo not given), the cytotoxicity at 10 µM was -8.2%.
For `Cc1ncsc1CN1C[C@H](C(=O)N2CCCO2)[C@@H]2CCO[C@@H]2C1` the value was -11.6%; for `CCOc1cc(CNCc2nc(C)cc(=O)[nH]2)c(Cl)cc1OC(C)C`, -7.83%; for `CCOC1CCCN(C(=O)NCCc2ccn(-c3ccccc3)n2)C1` (stereo not given), 3.13%.
For `CC(C)COCc1cncc2c1CCN(Cc1cnn(C)c1)C2` the value was -7.96%.
For `Cc1ccc(C)c(-n2nnnc2SCN2CCCCC2=O)c1` the value was -47.3%; for `CC(C)NC(=O)N1CCN(Cc2ccccn2)CC2(CC(=O)N(C)C2)C1` (stereo not given), 2.79%; for `COc1cc2cc3c(nc2cc1OC)OCCN(Cc1cccs1)C3`, 11.4%.
Regarding `CC(C)Cn1cnnc1C1CCCN1C(=O)c1ccc(F)cc1F` (stereo not given), the cytotoxicity at 10 µM is -2.01%.
The value for `Cc1nn(C)c2cn(C(C)C(=O)NCc3ccc(F)cc3)nc12` (stereo not given) was 9.46%; that for `CS(=O)(=O)NCc1ccc2c(c1)CCC2` was -1.9%; that for `Cc1noc(CN(C)Cc2cnc(N3CCOCC3)nc2)n1` was -14%.
For `OC(CNc1ccc(Cl)cn1)CN1CCOCC1` (stereo not given) the value was 4.15%; for `COCCC(=O)N1CCC2(CC1)CC(c1ccccc1)CN(C1CC1)C2` (stereo not given), -0.173%.
